Columns and labels:
Assay type in all cases: functional
SK-MEL-28 = experiment: Cytotoxicity against human SK-MEL-28 cells assessed as cell growth at 10 uM; details: read-out: Activity
In short: (§1)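 NCI-60 screen: cells grown in RPMI 1640 with 5% FBS and 2 mM L-glutamine, plated at 5000–40,000 cells/well according to doubling time, and preincubated 24 h at 37 °C, 5% CO2. The single 10 µM dose (DMSO stock) was added, then incubated 48 h. Cells were TCA-fixed and stained with 0.4% SRB, read at 515 nm, and growth % calculated against time-zero and control plates.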

OVCAR-3 = experiment: Cytotoxicity against human OVCAR-3 cells assessed as cell growth at 10 uM; details: read-out: Activity; in short: as §1
SR = experiment: Cytotoxicity against human SR cells assessed as cell growth at 10 uM; details: read-out: Activity; in short: as §1
NCI/ADR-RES = experiment: Cytotoxicity against human NCI/ADR-RES cells assessed as cell growth at 10 uM; details: read-out: Activity; in short: as §1
M14 = experiment: Cytotoxicity against human M14 cells assessed as cell growth at 10 uM; details: read-out: Activity; in short: as §1
RXF 393 = experiment: Cytotoxicity against human RXF393 cells assessed as cell growth at 10 uM; details: read-out: Activity; in short: as §1
[1] = Growth inhibition of human NCI60 cells at 10 uM after 48 hrs by sulforhodamine B assay relative to control; details: NCI60, 48 h, read-out: GI
In short: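 Single-dose NCI screen at 10 µM across the 60-line panel, 48 h exposure at 37 °C after a 24 h preincubation. Adherent cells were fixed with cold TCA and stained with 0.4% SRB, and absorbance was read at 515 nm. Inhibition % was taken as 100 minus growth %, and the mean across all lines was reported.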

HCT-116 = experiment: Cytotoxicity against human HCT116 cells assessed as cell growth at 10 uM; details: read-out: Activity
In short: (§2)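 Single-dose NCI-60 screen at 10 µM. Cells were grown in RPMI 1640 with 5% FBS and 2 mM L-glutamine, then treated for 48 h at 37 °C. Protein was measured by SRB staining with absorbance at 515 nm. Percentage growth was recorded, and inhibition percentage was calculated as 100 minus growth percentage.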

UO-31 = experiment: Cytotoxicity against human UO31 cells assessed as cell growth at 10 uM; details: read-out: Activity; in short: as §1
[2] = Cytotoxicity against human […] cells assessed as cell growth at 10 uM; details: read-out: Activity; in short: as §1
SK-MEL-5 = experiment: Cytotoxicity against human SK-MEL-5 cells assessed as cell growth at 10 uM; details: read-out: Activity; in short: as §1
CAKI-1 = experiment: Cytotoxicity against human Caki1 cells assessed as cell growth at 10 uM; details: read-out: Activity; in short: as §2
DU-145 = experiment: Cytotoxicity against human DU145 cells assessed as cell growth at 10 uM; details: read-out: Activity; in short: as §2
ACHN = experiment: Cytotoxicity against human ACHN cells assessed as cell growth at 10 uM; details: read-out: Activity; in short: as §2
A549 = experiment: Cytotoxicity against human A549 cells assessed as cell growth at 10 uM; details: read-out: Activity; in short: as §2
PC-3 = experiment: Cytotoxicity against human PC3 cells assessed as cell growth at 10 uM; details: read-out: Activity; in short: as §1
SF-295 = experiment: Cytotoxicity against human SF295 cells assessed as cell growth at 10 uM; details: read-out: Activity; in short: as §1
NCI-H322M = experiment: Cytotoxicity against human NCI-H322M cells assessed as cell growth at 10 uM; details: read-out: Activity; in short: as §1
SK-MEL-2 = experiment: Cytotoxicity against human SK-MEL-2 cells assessed as cell growth at 10 uM; details: read-out: Activity; in short: as §1
UACC-62 = experiment: Cytotoxicity against human UACC62 cells assessed as cell growth at 10 uM; details: read-out: Activity; in short: as §1
HOP-92 = experiment: Cytotoxicity against human HOP92 cells assessed as cell growth at 10 uM; details: read-out: Activity; in short: as §2
LOX IMVI = experiment: Cytotoxicity against human LOXIMVI cells assessed as cell growth at 10 uM; details: read-out: Activity; in short: as §1
UACC-257 = experiment: Cytotoxicity against human UACC257 cells assessed as cell growth at 10 uM; details: read-out: Activity; in short: as §1
TK-10 = experiment: Cytotoxicity against human TK10 cells assessed as cell growth at 10 uM; details: read-out: Activity; in short: as §1
A498 = experiment: Cytotoxicity against human A498 cells assessed as cell growth at 10 uM; details: read-out: Activity; in short: as §2
HT-29 = experiment: Cytotoxicity against human HT-29 cells assessed as cell growth at 10 uM; details: read-out: Activity; in short: as §2
OVCAR-4 = experiment: Cytotoxicity against human OVCAR4 cells assessed as cell growth at 10 uM; details: read-out: Activity; in short: as §1
OVCAR-8 = experiment: Cytotoxicity against human OVCAR8 cells assessed as cell growth at 10 uM; details: read-out: Activity; in short: as §1
SF-268 = experiment: Cytotoxicity against human SF268 cells assessed as cell growth at 10 uM; details: read-out: Activity; in short: as §1
SN12C = experiment: Cytotoxicity against human SN12C cells assessed as cell growth at 10 uM; details: read-out: Activity; in short: as §1
MDA-MB-435 = experiment: Cytotoxicity against human MDA-MB-435 cells assessed as cell growth at 10 uM; details: read-out: Activity; in short: as §1
NCI-H460 = experiment: Cytotoxicity against human NCI-H460 cells assessed as cell growth at 10 uM; details: read-out: Activity; in short: as §1
Malme-3M = experiment: Cytotoxicity against human MALME-3M cells assessed as cell growth at 10 uM; details: read-out: Activity; in short: as §1
IGROV-1 = experiment: Cytotoxicity against human IGROV1 cells assessed as cell growth at 10 uM; details: read-out: Activity; in short: as §2
[3] = Cytotoxicity against human Hs 578T cells assessed as cell growth at 10 uM; details: read-out: Activity; in short: as §2
BT-549 = experiment: Cytotoxicity against human BT549 cells assessed as cell growth at 10 uM; details: read-out: Activity; in short: as §2
HL-60(TB) = experiment: Cytotoxicity against human HL-60(TB) cells assessed as cell growth at 10 uM; details: read-out: Activity
In short: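 NCI 60-cell panel screen at a single concentration of 10 µM. Cells are grown in RPMI 1640 with 5% FBS and 2 mM L-glutamine and read by SRB protein staining at 515 nm. Percent growth is measured relative to time-zero and untreated controls; inhibition % is 100 minus growth %.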

NCI-H522 = experiment: Cytotoxicity against human NCI-H522 cells assessed as cell growth at 10 uM; details: read-out: Activity; in short: as §1
MDA-MB-231 = experiment: Cytotoxicity against human MDA-MB-231 cells assessed as cell growth at 10 uM; details: read-out: Activity; in short: as §1
MCF7 = experiment: Cytotoxicity against human MCF7 cells assessed as cell growth at 10 uM; details: read-out: Activity; in short: as §1
MDA-MB-468 = experiment: Cytotoxicity against human MDA-MB-468 cells assessed as cell growth at 10 uM; details: read-out: Activity; in short: as §1
U-251 = experiment: Cytotoxicity against human U251 cells assessed as cell growth at 10 uM; details: read-out: Activity; in short: as §1
SW-620 = experiment: Cytotoxicity against human SW620 cells assessed as cell growth at 10 uM; details: read-out: Activity; in short: as §1
SNB-19 = experiment: Cytotoxicity against human SNB19 cells assessed as cell growth at 10 uM; details: read-out: Activity; in short: as §1
COLO 205 = experiment: Cytotoxicity against human COLO205 cells assessed as cell growth at 10 uM; details: read-out: Activity; in short: as §2
NCI-H226 = experiment: Cytotoxicity against human NCI-H226 cells assessed as cell growth at 10 uM; details: read-out: Activity; in short: as §1
786-0 = experiment: Cytotoxicity against human 786-0 cells assessed as cell growth at 10 uM; details: read-out: Activity; in short: as §2
T47D = experiment: Cytotoxicity against human T47D cells assessed as cell growth at 10 uM; details: read-out: Activity; in short: as §1
HCC 2998 = experiment: Cytotoxicity against human HCC2998 cells assessed as cell growth at 10 uM; details: read-out: Activity; in short: as §2
NCI-H23 = experiment: Cytotoxicity against human NCI-H23 cells assessed as cell growth at 10 uM; details: read-out: Activity; in short: as §1
OVCAR-5 = experiment: Cytotoxicity against human OVCAR5 cells assessed as cell growth at 10 uM; details: read-out: Activity; in short: as §1
CCRF-CEM = experiment: Cytotoxicity against human CCRF-CEM cells assessed as cell growth at 10 uM; details: read-out: Activity; in short: as §2
SK-OV-3 = experiment: Cytotoxicity against human SKOV3 cells assessed as cell growth at 10 uM; details: read-out: Activity; in short: as §1
K562 = experiment: Cytotoxicity against human K562 cells assessed as cell growth at 10 uM; details: read-out: Activity; in short: as §2
EKVX = experiment: Cytotoxicity against human EKVX cells assessed as cell growth at 10 uM; details: read-out: Activity; in short: as §2
KM12 = experiment: Cytotoxicity against human KM12 cells assessed as cell growth at 10 uM; details: read-out: Activity; in short: as §1
HCT-15 = experiment: Cytotoxicity against human HCT15 cells assessed as cell growth at 10 uM; details: read-out: Activity; in short: as §2
SNB-75 = experiment: Cytotoxicity against human SNB75 cells assessed as cell growth at 10 uM; details: read-out: Activity; in short: as §1
HOP-62 = experiment: Cytotoxicity against human HOP62 cells assessed as cell growth at 10 uM; details: read-out: Activity; in short: as §2
MOLT-4 = experiment: Cytotoxicity against human MOLT4 cells assessed as cell growth at 10 uM; details: read-out: Activity; in short: as §1
SF-539 = experiment: Cytotoxicity against human SF539 cells assessed as cell growth at 10 uM; details: read-out: Activity; in short: as §1

COc1cc(C)cc(-c2c(-c3ccnc(-c4cccc(NC(C)=O)c4)c3)cnn2CC#N)c1
growth at 10 µM (SK-MEL-28): 104% | growth at 10 µM (OVCAR-3): 109% | growth at 10 µM (SR): 80.9% | growth at 10 µM (NCI/ADR-RES): 87.3% | growth at 10 µM (M14): 96.3% | growth at 10 µM (RXF 393): 81.5% | inhibition of growth at 10 µM [1]: 9.4% | growth at 10 µM (HCT-116): 96.4% | growth at 10 µM (UO-31): 63.6% | growth at 10 µM [2]: 79.9% | growth at 10 µM (SK-MEL-5): 86.9% | growth at 10 µM (CAKI-1): 77.3% | growth at 10 µM (DU-145): 105% | growth at 10 µM (ACHN): 86% | growth at 10 µM (A549): 86.7% | growth at 10 µM (PC-3): 85.8% | growth at 10 µM (SF-295): 102% | growth at 10 µM (NCI-H322M): 96.9% | growth at 10 µM (SK-MEL-2): 92.1% | growth at 10 µM (UACC-62): 81.6% | growth at 10 µM (HOP-92): 79.6% | growth at 10 µM (LOX IMVI): 97.5% | growth at 10 µM (UACC-257): 89.8% | growth at 10 µM (TK-10): 67.1% | growth at 10 µM (A498): 74.2% | growth at 10 µM (HT-29): 99.4% | growth at 10 µM (OVCAR-4): 99.7% | growth at 10 µM (OVCAR-8): 88% | growth at 10 µM (SF-268): 97.3% | growth at 10 µM (SN12C): 83% | growth at 10 µM (MDA-MB-435): 99.6% | growth at 10 µM (NCI-H460): 107% | growth at 10 µM (Malme-3M): 108% | growth at 10 µM (IGROV-1): 98.4% | growth at 10 µM [3]: 99% | growth at 10 µM (BT-549): 79.1% | growth at 10 µM (HL-60(TB)): 74.7% | growth at 10 µM (NCI-H522): 82.5% | growth at 10 µM (MDA-MB-231): 86.5% | growth at 10 µM (MCF7): 85% | growth at 10 µM (MDA-MB-468): 82.8% | growth at 10 µM (U-251): 94.3% | growth at 10 µM (SW-620): 104% | growth at 10 µM (SNB-19): 89.6% | growth at 10 µM (COLO 205): 93.5% | growth at 10 µM (NCI-H226): 93.1% | growth at 10 µM (786-0): 84% | growth at 10 µM (T47D): 79.3% | growth at 10 µM (HCC 2998): 101% | growth at 10 µM (NCI-H23): 95.3% | growth at 10 µM (OVCAR-5): 91.6% | growth at 10 µM (CCRF-CEM): 88.9% | growth at 10 µM (SK-OV-3): 93.3% | growth at 10 µM (K562): 86.4% | growth at 10 µM (EKVX): 100% | growth at 10 µM (KM12): 109% | growth at 10 µM (HCT-15): 94.5% | growth at 10 µM (SNB-75): 72.4% | growth at 10 µM (HOP-62): 98.9% | growth at 10 µM (MOLT-4): 82.8% | growth at 10 µM (SF-539): 84.5%
